Converted amounts (≈) assume the structure as drawn.
Tests used:
Type in all cases: functional
Staphylococcus aureus [1] = test: Antibacterial activity against methicillin-resistant Staphylococcus aureus C530 after 16 to 20 hrs by microbroth dilution method
Summary of the method: (§1)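 CLSI broth microdilution in Mueller-Hinton broth. Compound stocks in 100% DMSO, serially diluted two-fold to 0.12->256 mg/L. An equal volume of inoculum at 1 x 10⁶ CFU/mL was added to each well. Plates were incubated 16-20 h at 35 °C. MIC (mg/L) was taken as the lowest concentration with no visible growth. DMSO and uninoculated-medium controls were run in parallel.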

Streptococcus pneumoniae = test: Antibacterial activity against Streptococcus pneumoniae PEN-1 after 16 to 20 hrs by microbroth dilution method; conditions: PEN I
Summary of the method: (§2)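 CLSI broth microdilution in Mueller-Hinton broth. Compounds were dissolved in 100% DMSO and serially two-fold diluted to cover 0.12 to >256 mg/L. An equal volume of inoculum at 1 × 10⁶ CFU/mL was added, then plates were incubated at 35 °C for 16–20 h. MIC was the lowest concentration with no visible growth. DMSO and uninoculated-medium controls were run in parallel.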

Streptococcus pyogenes [2] = test: Antibacterial activity against Streptococcus pyogenes ATCC 19615 after 16 to 20 hrs by microbroth dilution method; summary of the method: as §1
Streptococcus pyogenes [3] = test: Antibacterial activity against erythromycin-sensitive Streptococcus pyogenes 9 after 16 to 20 hrs by microbroth dilution method; summary of the method: as §2
Streptococcus pyogenes [4] = test: Antibacterial activity against erythromycin-resistant Streptococcus pyogenes 24 after 16 to 20 hrs by microbroth dilution method; summary of the method: as §1
Streptococcus pyogenes [5] = test: Antibacterial activity against erythromycin-sensitive Streptococcus pyogenes 3 after 16 to 20 hrs by microbroth dilution method; summary of the method: as §2
Staphylococcus aureus [6] = test: Antibacterial activity against methicillin-sensitive Staphylococcus aureus ATCC 25923 after 16 to 20 hrs by microbroth dilution method; summary of the method: as §2
Escherichia coli [7] = test: Antibacterial activity against Escherichia coli ATCC 25922 after 16 to 20 hrs by microbroth dilution method; summary of the method: as §2
Streptococcus pyogenes [8] = test: Antibacterial activity against erythromycin-resistant Streptococcus pyogenes 47 after 16 to 20 hrs by microbroth dilution method; summary of the method: as §1
Streptococcus pyogenes [9] = test: Antibacterial activity against erythromycin-resistant Streptococcus pyogenes 6 after 16 to 20 hrs by microbroth dilution method; summary of the method: as §1
Escherichia coli [10] = test: Antibacterial activity against Escherichia coli 3350 after 16 to 20 hrs by microbroth dilution method; summary of the method: as §2
Streptococcus pyogenes [11] = test: Antibacterial activity against erythromycin-sensitive Streptococcus pyogenes 12 after 16 to 20 hrs by microbroth dilution method; summary of the method: as §2
Staphylococcus aureus [12] = test: Antibacterial activity against Staphylococcus aureus ATCC 43300 after 16 to 20 hrs by microbroth dilution method; summary of the method: as §2
Staphylococcus aureus [13] = test: Antibacterial activity against methicillin-resistant glycopeptide-intermediate Staphylococcus aureus Mu50 after 16 to 20 hrs by microbroth dilution method; summary of the method: as §1
Staphylococcus aureus [14] = test: Antibacterial activity against methicillin-sensitive Staphylococcus aureus ATCC 29213 after 16 to 20 hrs by microbroth dilution method; summary of the method: as §2
Serratia marcescens = test: Antibacterial activity against Serratia marcescens Mel 522 after 16 to 20 hrs by microbroth dilution method; summary of the method: as §2
Streptococcus pyogenes [15] = test: Antibacterial activity against compound-resistant Streptococcus pyogenes 47 after 16 to 20 hrs by microbroth dilution method; summary of the method: as §1
Streptococcus pyogenes [16] = test: Antibacterial activity against compound-resistant Streptococcus pyogenes 24 after 16 to 20 hrs by microbroth dilution method; summary of the method: as §1

SMILES	MIC (Staphylococcus aureus [1]) [µg/mL]	MIC (Streptococcus pneumoniae) [µg/mL]	MIC (Streptococcus pyogenes [2]) [µg/mL]	MIC (Streptococcus pyogenes [3]) [µg/mL]	MIC (Streptococcus pyogenes [4]) [µg/mL]	MIC (Streptococcus pyogenes [5]) [µg/mL]	MIC (Staphylococcus aureus [6]) [µg/mL]	MIC (Escherichia coli [7]) [µg/mL]	MIC (Streptococcus pyogenes [8]) [µg/mL]	MIC (Streptococcus pyogenes [9]) [µg/mL]	MIC (Escherichia coli [10]) [µg/mL]	MIC (Streptococcus pyogenes [11]) [µg/mL]	MIC (Staphylococcus aureus [12]) [µg/mL]	MIC (Staphylococcus aureus [13]) [µg/mL]	MIC (Staphylococcus aureus [14]) [µg/mL]	MIC (Serratia marcescens) [µg/mL]	MIC (Streptococcus pyogenes [15]) [µg/mL]	MIC (Streptococcus pyogenes [16]) [µg/mL]
CC(=O)NCc1noc(-c2ccc(N3CCOCC3)cc2)n1	> 256	128 (≈ 423 µM)	128 (≈ 423 µM)	128 (≈ 423 µM)	64 (≈ 212 µM)	128 (≈ 423 µM)	> 256	> 256	64 (≈ 212 µM)	128 (≈ 423 µM)	128 (≈ 423 µM)	128 (≈ 423 µM)	> 256	> 256	> 256	128 (≈ 423 µM)	–	–
CC(=O)NCc1noc(-c2ccc(N3CCOCC3)c(F)c2)n1	> 256	> 256	128 (≈ 400 µM)	> 256	128 (≈ 400 µM)	> 256	> 256	128 (≈ 400 µM)	> 256	128 (≈ 400 µM)	128 (≈ 400 µM)	128 (≈ 400 µM)	> 256	> 256	> 256	> 256	–	–
CC(=O)NCc1noc(-c2cc(F)c(N3CCOCC3)c(F)c2)n1	> 256	> 256	128 (≈ 378 µM)	> 256	> 256	> 256	> 256	128 (≈ 378 µM)	128 (≈ 378 µM)	128 (≈ 378 µM)	128 (≈ 378 µM)	> 256	> 256	> 256	> 256	> 256	–	–
CC(=O)NCc1noc(-c2cc(F)c(N3CCOCC3)c(F)c2F)n1	> 256	> 256	128 (≈ 359 µM)	> 256	> 256	> 256	> 256	128 (≈ 359 µM)	128 (≈ 359 µM)	128 (≈ 359 µM)	128 (≈ 359 µM)	> 256	> 256	> 256	> 256	> 256	–	–
CC(=O)NCc1noc(-c2c(F)c(F)c(N3CCOCC3)c(F)c2F)n1	> 256	> 256	> 256	> 256	> 256	> 256	> 256	128 (≈ 342 µM)	> 256	> 256	> 256	> 256	> 256	> 256	> 256	> 256	–	–
NC(=O)c1noc(-c2ccc(N3CCOCC3)cc2)n1	> 256	128 (≈ 467 µM)	128 (≈ 467 µM)	128 (≈ 467 µM)	> 256	128 (≈ 467 µM)	> 256	> 256	> 256	128 (≈ 467 µM)	128 (≈ 467 µM)	128 (≈ 467 µM)	> 256	> 256	> 256	128 (≈ 467 µM)	–	–
NC(=O)c1noc(-c2ccc(N3CCOCC3)c(F)c2)n1	> 256	> 256	128 (≈ 438 µM)	> 256	128 (≈ 438 µM)	128 (≈ 438 µM)	> 256	128 (≈ 438 µM)	> 256	128 (≈ 438 µM)	128 (≈ 438 µM)	128 (≈ 438 µM)	> 256	> 256	> 256	128 (≈ 438 µM)	–	–
NC(=O)c1noc(-c2cc(F)c(N3CCOCC3)c(F)c2)n1	> 256	> 256	128 (≈ 413 µM)	> 256	> 256	> 256	> 256	128 (≈ 413 µM)	128 (≈ 413 µM)	128 (≈ 413 µM)	128 (≈ 413 µM)	> 256	> 256	> 256	> 256	> 256	–	–
NC(=O)c1noc(-c2cc(F)c(N3CCOCC3)c(F)c2F)n1	> 256	> 256	128 (≈ 390 µM)	> 256	> 256	> 256	> 256	128 (≈ 390 µM)	128 (≈ 390 µM)	128 (≈ 390 µM)	128 (≈ 390 µM)	> 256	> 256	> 256	> 256	> 256	–	–
NC(=O)c1noc(-c2c(F)c(F)c(N3CCOCC3)c(F)c2F)n1	> 256	> 256	> 256	> 256	> 256	> 256	> 256	128 (≈ 370 µM)	> 256	> 256	> 256	> 256	> 256	> 256	> 256	> 256	–	–
CO/N=C(\C(=O)N[C@@H]1C(=O)N2C(C(=O)O)=C(CSc3nc(=O)c(O)nn3C)CS[C@H]12)c1csc(N)n1 [CEFTRIAXONE]	> 256	0.12 (≈ 0.216 µM)	< 0.12	< 0.12	< 0.12	< 0.12	1 (≈ 1.8 µM)	0.12 (≈ 0.216 µM)	< 0.12	< 0.12	4 (≈ 7.21 µM)	< 0.12	8 (≈ 14.4 µM)	4 (≈ 7.21 µM)	4 (≈ 7.21 µM)	< 0.12	–	–
CC[C@H]1OC(=O)[C@H](C)[C@@H](O[C@H]2C[C@@](C)(OC)[C@@H](O)[C@H](C)O2)[C@H](C)[C@@H](O[C@@H]2O[C@H](C)C[C@H](N(C)C)[C@H]2O)[C@](C)(O)C[C@@H](C)C(=O)[C@H](C)[C@@H](O)[C@]1(C)O [ERYTHROMYCIN]	–	–	–	–	–	–	–	–	–	–	–	–	–	–	–	–	> 256	> 256
CC(=O)NC[C@H]1CN(c2ccc(N3CCOCC3)c(F)c2)C(=O)O1 [LINEZOLID]	–	–	1 (≈ 2.96 µM)	1 (≈ 2.96 µM)	0.12 (≈ 0.356 µM)	1 (≈ 2.96 µM)	1 (≈ 2.96 µM)	4 (≈ 11.9 µM)	1 (≈ 2.96 µM)	0.12 (≈ 0.356 µM)	> 256	0.25 (≈ 0.741 µM)	–	–	–	128 (≈ 379 µM)	–	–

Reference: ChEMBL document CHEMBL1949535, “Synthesis and preliminary antibacterial evaluation of Linezolid-like 1,2,4-oxadiazole derivatives” (2012)
